The source made the active and inactive calls. No cut-off for these calls is given here.
Tests used:
[1] = biological target: T1, CAAX prenyl protease 2 (Homo sapiens) (UniProt Q9Y256); test: Inhibition of human Rce1-mediated CaaX protease activity using […] and […] as substrate assessed as residual activity at 10 uM measured every 30 to 60 seconds for 60 mins
T1 sequence (whole entry): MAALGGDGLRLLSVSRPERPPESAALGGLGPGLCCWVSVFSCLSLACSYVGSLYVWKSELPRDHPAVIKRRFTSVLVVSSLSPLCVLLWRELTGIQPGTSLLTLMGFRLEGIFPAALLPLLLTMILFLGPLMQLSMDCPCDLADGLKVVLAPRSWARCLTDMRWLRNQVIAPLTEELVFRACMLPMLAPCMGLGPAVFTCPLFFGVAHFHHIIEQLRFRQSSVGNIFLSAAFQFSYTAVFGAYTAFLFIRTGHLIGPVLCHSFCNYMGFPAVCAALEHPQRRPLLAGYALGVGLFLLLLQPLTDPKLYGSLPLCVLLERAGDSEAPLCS
Procedure, shortened: (§1)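 Membranes from yeast SM3614 (ste24 rce1 null) overexpressing human Rce1, 0.25 mg/mL final in 200 mM Tris pH 7.5, 200 mM NaCl, 1 mg/mL BSA. […] Reaction started with 20 μM ABZ-KSKTKC(farnesyl)QLIM. Fluorescence (ex 320/em 420) read every 30–60 s for 60 min at 30 °C. Initial velocities trypsin-normalised; activity given as % of DMSO control.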

CAAX prenyl protease 2 = biological target: T2, CAAX prenyl protease 2 (Homo sapiens, UniProt Q9Y256); test: Inhibition of human Rce1-mediated CaaX protease activity using ABZ-KSKTKC(farnesyl)QIIM and ABZ-KSKTKC(farnesyl)VIQI as substrate assessed as residual activity measured every 30 to 60 seconds for 60 mins; procedure, shortened: as §1
T2 sequence (Q9Y256 whole entry): T1 sequence (whole entry)

[2] = Cytotoxicity against human HCT116 cells assessed as cell death at 25 uM after 20 hrs by celltiter blue assay (reference value: 0.4%); type: cell-based; conditions: hct-116, 20 h
Procedure, shortened: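 HCT-116 cells grown in DMEM with 10% FBS and 1% NEAA at 37 °C, 5% CO2, seeded 7 × 10^3 per well, exposed 20 h to 25 μM compound (0.4% DMSO vehicle; untreated control). CellTiter-Blue added for 4 h, fluorescence read at 560/590 nm. Values relative to untreated cells, mean of three independent experiments with SEM.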

[3] = biological target: T3, CAAX prenyl protease 1 homolog (Homo sapiens) (UniProt O75844); test: Inhibition of human FACE1-mediated CaaX protease activity at 10 uM measured every 30 to 60 seconds for 60 mins
T3 sequence (whole entry): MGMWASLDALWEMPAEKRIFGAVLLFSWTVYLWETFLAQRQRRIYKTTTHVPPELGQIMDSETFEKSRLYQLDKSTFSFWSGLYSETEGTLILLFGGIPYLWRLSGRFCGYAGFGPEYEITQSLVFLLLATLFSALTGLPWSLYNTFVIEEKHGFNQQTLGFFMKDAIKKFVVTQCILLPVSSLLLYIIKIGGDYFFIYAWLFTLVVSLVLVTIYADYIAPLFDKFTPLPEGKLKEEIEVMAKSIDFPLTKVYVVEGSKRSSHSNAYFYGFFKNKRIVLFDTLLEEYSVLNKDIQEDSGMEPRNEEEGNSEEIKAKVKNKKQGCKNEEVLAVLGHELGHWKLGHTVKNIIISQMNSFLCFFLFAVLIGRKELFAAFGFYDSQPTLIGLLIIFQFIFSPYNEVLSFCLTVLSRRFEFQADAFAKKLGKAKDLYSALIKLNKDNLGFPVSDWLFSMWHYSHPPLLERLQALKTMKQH
Procedure, shortened: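 Human Ste24 overexpressed in yeast strain SM3614 (ste24 rce1 null); membranes 0.25 mg/mL final in 200 mM Tris pH 7.5, 200 mM NaCl, 1 mg/mL BSA. Pretreated 15 min at 30 °C with 10 μM compound in duplicate, then 20 μM ABZ-KSKTKC(farnesyl)VIQL substrate added. Fluorescence (ex 320/em 420) read every 30–60 s for 60 min at 30 °C. Initial velocities normalised via trypsin-digest maximum fluorescence and expressed as % of DMSO control. SD shown.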

[4] = test system: Protein farnesyltransferase (Rattus norvegicus); test: Inhibition of protein farnesyltransferase (rat) at 50 uM measured every 40 seconds for 60 mins
[5] = biological target: T1, CAAX prenyl protease 2 (Homo sapiens); test: Effect on EGFP-H-Ras plasma membrane association in human HCT116 cells at 25 uM after 20 hrs by fluorescence assay; conditions: HCT-116
[6] = biological target: T1, CAAX prenyl protease 2 (Homo sapiens); test: Effect on EGFP-N-Ras plasma membrane association in human HCT116 cells at 25 uM after 20 hrs by fluorescence assay; conditions: HCT-116
[7] = biological target: T1, CAAX prenyl protease 2 (Homo sapiens); test: Inhibition of Rce1 in human HCT116 cells assessed as mislocalization of EGFP-K-Ras in plasma membrane at 25 uM after 20 hrs by fluorescence assay; conditions: HCT-116

Row | Compound | Activity [1] | IC50 (CAAX prenyl protease 2) | Cell death [2] | inhibition [3] | inhibition [4] | PM association [5] | PM association [6] | K-Ras plasma membrane association [7]
1 | Oc1c(C(Nc2ccccc2)c2ccccc2)ccc2cccnc12 (stereo not drawn) | 39% | 8.9 µM | < 10% | inactive | inactive | 14% | 10% | 
2 | O=C(O)c1ccc(NC(c2ccc(Br)cc2)c2ccc3cccnc3c2O)cc1 (stereo not drawn) | 23% | 6.7 µM | 25% | inactive | inactive |  |  | 16%
